Assay results as given in ChEMBL document CHEMBL2010708, “Rigid Analogues of Antimitotic Indolobenzazepinones: New Insights into Tubulin Binding via Molecular Modeling” (ACS Med Chem Lett, 2011).

Key:
HL-60 [1] = assay: Antiproliferative activity against human HL60 cells at 10 uM after 72 hrs by fluorescence method; assay type: functional; conditions: HL-60, 72 h, read-out: GI
Procedure, shortened: (§1)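 Panel of HCT116, MCF7 and HL60 cancer cells, each paired with a resistant counterpart (HCT15, MCF7R, HL60R). Growth inhibition was recorded as a percentage at 10 and 1 μM of test compound.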

[2] = Antiproliferative activity against human MCF7/R cells at 10 uM after 72 hrs by fluorescence method; assay type: functional; conditions: MCF7R, read-out: GI; procedure, shortened: as §1
HCT-15 [3] = assay: Antiproliferative activity against human HCT15 cells at 1 uM after 72 hrs by fluorescence method; assay type: functional; conditions: HCT-15, 72 h, read-out: GI; procedure, shortened: as §1
[4] = Antiproliferative activity against human HL60R cells at 10 uM after 72 hrs by fluorescence method; assay type: functional; conditions: read-out: GI; procedure, shortened: as §1
KB [5] = assay: Antiproliferative activity against human KB cells at 1 uM after 72 hrs by fluorescence method; assay type: functional; conditions: read-out: GI
Procedure, shortened: (§2)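 KB cells. Growth inhibition was recorded as a percentage at fixed 10 and 1 μM concentrations, with IC50 determined separately for selected compounds.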

HL-60 [6] = assay: Antiproliferative activity against human HL60 cells at 1 uM after 72 hrs by fluorescence method; assay type: functional; conditions: HL-60, 72 h, read-out: GI; procedure, shortened: as §1
[7] = Inhibition of tubulin polymerization
HCT-116 [8] = assay: Antiproliferative activity against human HCT116 cells at 1 uM after 72 hrs by fluorescence method; assay type: functional; conditions: HCT-116, 72 h, read-out: GI; procedure, shortened: as §1
[9] = Antiproliferative activity against human HL60R cells at 1 uM after 72 hrs by fluorescence method; assay type: functional; conditions: read-out: GI; procedure, shortened: as §1
MCF7 [10] = assay: Antiproliferative activity against human MCF7 cells at 1 uM after 72 hrs by fluorescence method; assay type: functional; conditions: MCF7, 72 h, read-out: GI; procedure, shortened: as §1
KB [11] = assay: Antiproliferative activity against human KB cells at 10 uM after 72 hrs by fluorescence method; assay type: functional; conditions: read-out: GI; procedure, shortened: as §2
HCT-116 [12] = assay: Antiproliferative activity against human HCT116 cells at 10 uM after 72 hrs by fluorescence method; assay type: functional; conditions: HCT-116, 72 h, read-out: GI; procedure, shortened: as §1
MCF7 [13] = assay: Antiproliferative activity against human MCF7 cells at 10 uM after 72 hrs by fluorescence method; assay type: functional; conditions: MCF7, 72 h, read-out: GI; procedure, shortened: as §1
KB [14] = assay: Antiproliferative activity against human KB cells after 72 hrs by fluorescence method; assay type: functional, cell-based; procedure, shortened: as §2
HCT-15 [15] = assay: Antiproliferative activity against human HCT15 cells at 10 uM after 72 hrs by fluorescence method; assay type: functional; conditions: HCT-15, 72 h, read-out: GI; procedure, shortened: as §1
[16] = Antiproliferative activity against human MCF7/R cells at 1 uM after 72 hrs by fluorescence method; assay type: functional; conditions: MCF7R, read-out: GI; procedure, shortened: as §1

With `O=C1NC2CCc3cccc(c32)-c2c1[nH]c1ccccc21` (centres undefined) the inhibition of growth at 10 µM (HL-60 [1]) was 90%, the inhibition of growth at 10 µM [2] was 72% and the inhibition of growth at 1 µM (HCT-15 [3]) was 75%. It also gave an inhibition of growth at 10 µM [4] of 81%, an inhibition of growth at 1 µM (KB [5]) of 63% and an inhibition of growth at 1 µM (HL-60 [6]) of 83%. The IC50 [7] was 5.3 µM, the inhibition of growth at 1 µM (HCT-116 [8]) was 64% and the inhibition of growth at 1 µM [9] was 70%. The inhibition of growth at 1 µM (MCF7 [10]) was 46%, the inhibition of growth at 10 µM (KB [11]) was 81% and the inhibition of growth at 10 µM (HCT-116 [12]) was 80%. It also gave an inhibition of growth at 10 µM (MCF7 [13]) of 39%, an IC50 (KB [14]) of 900 nM and an inhibition of growth at 10 µM (HCT-15 [15]) of 87%. It also gave an inhibition of growth at 1 µM [16] of 67%.

`CC[C@@H]1NC(=O)c2[nH]c3ccccc3c2-c2ccccc21` showed an inhibition of growth at 10 µM (HL-60 [1]) of 100%, an inhibition of growth at 10 µM [2] of 96% and an inhibition of growth at 1 µM (HCT-15 [3]) of 94%. For the same molecule, the inhibition of growth at 10 µM [4] was 95%, the inhibition of growth at 1 µM (KB [5]) was 100% and the inhibition of growth at 1 µM (HL-60 [6]) was 90%. It also gave an IC50 [7] of 1.8 µM, an inhibition of growth at 1 µM (HCT-116 [8]) of 85% and an inhibition of growth at 1 µM [9] of 78%. For the same molecule, the inhibition of growth at 1 µM (MCF7 [10]) was 82%, the inhibition of growth at 10 µM (KB [11]) was 100% and the inhibition of growth at 10 µM (HCT-116 [12]) was 100%. For the same molecule, the inhibition of growth at 10 µM (MCF7 [13]) was 92%, the IC50 (KB [14]) was 35 nM and the inhibition of growth at 10 µM (HCT-15 [15]) was 100%. The inhibition of growth at 1 µM [16] was 84%.

Molecule `O=C1c2[nH]c3ccccc3c2-c2ccccc2C2CCCN12` (centres undefined) has an inhibition of growth at 10 µM (HL-60 [1]) of 84%, an inhibition of growth at 10 µM [2] of 75% and an inhibition of growth at 1 µM (HCT-15 [3]) of 78%. The inhibition of growth at 10 µM [4] was 80%, the inhibition of growth at 1 µM (KB [5]) was 27% and the inhibition of growth at 1 µM (HL-60 [6]) was 49%. For the same molecule, the IC50 [7] was 4.2 µM, the inhibition of growth at 1 µM (HCT-116 [8]) was 64% and the inhibition of growth at 1 µM [9] was 49%. The inhibition of growth at 1 µM (MCF7 [10]) was 28%, the inhibition of growth at 10 µM (KB [11]) was 100% and the inhibition of growth at 10 µM (HCT-116 [12]) was 81%. For the same molecule, the inhibition of growth at 10 µM (MCF7 [13]) was 55%, the IC50 (KB [14]) was 5000 nM and the inhibition of growth at 10 µM (HCT-15 [15]) was 84%. The inhibition of growth at 1 µM [16] was 56%.

For `CC[C@H]1c2ccccc2-c2c([nH]c3ccccc23)C(=O)N1C`, the inhibition of growth at 10 µM (HL-60 [1]) was 100%, the inhibition of growth at 10 µM [2] was 92% and the inhibition of growth at 1 µM (HCT-15 [3]) was 92%. The inhibition of growth at 10 µM [4] was 89%, the inhibition of growth at 1 µM (KB [5]) was 100% and the inhibition of growth at 1 µM (HL-60 [6]) was 85%. It also gave an IC50 [7] of 4.1 µM, an inhibition of growth at 1 µM (HCT-116 [8]) of 91% and an inhibition of growth at 1 µM [9] of 70%. It also gave an inhibition of growth at 1 µM (MCF7 [10]) of 85%, an inhibition of growth at 10 µM (KB [11]) of 100% and an inhibition of growth at 10 µM (HCT-116 [12]) of 100%. The inhibition of growth at 10 µM (MCF7 [13]) was 96%, the IC50 (KB [14]) was 2 nM and the inhibition of growth at 10 µM (HCT-15 [15]) was 100%. The inhibition of growth at 1 µM [16] was 75%.
